Measured values from different studies.
Protocols differ between the studies behind these lines.
Target: Serine/threonine-protein kinase SBK1 (SBK1, Homo sapiens, UniProt Q52WX2)

Compound	read-out	method	concentration	remaining binding [%]
O=C(NCc1ncc(C(F)(F)F)cc1Cl)c1ccc2c(c1)C1(CCS(=O)(=O)CC1)[C@H](C1CC1)N2S(=O)(=O)c1ccc(F)cc1	cell-free assay	competition with immobilised ligand	1 µM	97
COc1ncc2cc3ccccc3nc2c1C#N	cell-free assay	competition with immobilised ligand	5 µM	82
CNC(=O)[C@@H]1CC[C@@H](n2c(-c3ccc4cnccc4c3)nc3ccc(C(=O)NCc4cccc(C(N)=O)c4)cc32)C1	binding	competition with immobilised ligand	1 µM	100
C[C@@H]1CCN(c2nccc(-c3cnn4ncccc34)n2)C1	binding		1 µM	85
Cc1cc(NC(=O)c2cccc(S(F)(F)(F)(F)F)c2)cc(-n2ccn3nc(-c4cccnc4)cc23)c1	cell-free assay	competition with immobilised ligand	1 µM	100
CC1CCCN1c1nccc(-c2cnn3ncccc23)n1 (stereo not shown)	binding		1 µM	100
Cc1cc(-n2nc(Cc3cc(F)cc(C(F)(F)F)c3)nc2C)ccc1C(N)=O	cell-free assay	competition with immobilised ligand	1 µM	98
O=C(NCCCN1CCOCC1)c1ccc(Nc2nccc(-c3cc4ccccc4s3)n2)cc1	binding	competition with immobilised ligand	1 µM	71
CN(CCCC(F)(F)F)c1nccc(-c2cnn3ncccc23)n1	binding		1 µM	85
C[C@@H](c1ccc(-n2cnc3c(N)ncnc32)cc1)N1CCc2nn(C)c(Cc3ccccc3)c2C1=O	binding	competition with immobilised ligand	0.1 µM	69
O=C(c1ccc(Nc2ncc(Cl)c(-c3cc4ccccc4s3)n2)cc1)N1CCC(N2CCCC2)CC1	binding	competition with immobilised ligand	1 µM	52
CC(=O)c1c(NS(C)(=O)=O)c2cc(-c3ccc(Cl)cc3)c(-c3ccc(Cl)cc3Cl)nc2n(C)c1=O	cell-free assay	competition with immobilised ligand	1 µM	77
c1cncc(-c2cccc(Nc3nccc(NC4CCCCC4)n3)c2)c1	binding	competition with immobilised ligand	10 µM	66
CCN1CCN(Cc2ccc(C(=O)Nc3ccc(C)c(Oc4ccc5c(c4)CC(=O)N5)c3)cc2C(F)(F)F)CC1	binding	competition with immobilised ligand	1 µM	76
COc1ccnn2ncc(-c3ccnc(N(C)C)n3)c12	binding		1 µM	100
CCCCN(CCCC)C(=O)CN1C[C@H](c2cc(OC)c3c(c2)OCO3)[C@@H](C(=O)O)[C@@H]1CC(C)(C)CCC	cell-free assay	competition with immobilised ligand	1 µM	76.5
c1cnn2ncc(-c3ccnc(N4CCC45COC5)n3)c2c1	binding		1 µM	65
O=S(=O)(NC1CCC(c2cc(F)ccc2F)(S(=O)(=O)c2ccc(Cl)cc2)CC1)C(F)(F)F (stereo not shown)	cell-free assay	competition with immobilised ligand	1 µM	75
N[C@@H]1CCN(c2nccc(-c3cnn4ncccc34)n2)C1	binding		1 µM	94
O=C(NCC1CCOCC1)c1n[nH]cc1NC(=O)c1c(F)cccc1F	binding	competition with immobilised ligand	1 µM	70
Cc1cnc(Nc2ccc(C(=O)N3CCC(N4CCCC4)CC3)cc2)nc1-c1cc2ccccc2s1	binding	competition with immobilised ligand	1 µM	51
CN(C)CC#Cc1ccc(OCCCc2sc(N3CCc4cccc(C(=O)Nc5nc6ccccc6s5)c4C3)nc2C(=O)O)c(F)c1	cell-free assay	competition with immobilised ligand	1 µM	100
